The EternaBench riboswitch data

Test system: MS2 coat protein
Test: apparent Kd, MS2 coat protein; higher = weaker binding; RNA-MaP array; theophylline 2 mM where present
How it was run: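 Green signal from SNAP-549-labelled MS2 coat protein was normalised to red-channel RNA signal and to the median Fmax of control clusters. The protein was titrated from 0.7 or 1.5 nM, doubling to 3 µM, without and then with constant ligand, over designs transcribed by stalled E. coli RNA polymerase on Illumina sequencing-chip clusters, in 100 mM Tris-HCl pH 7.5, 80 mM KCl, 4 mM MgCl2, BSA, DTT, yeast tRNA and Tween-20. The apparent Kd is the median of filtered per-cluster binding-curve fits.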

[1] = designed as: ON switch for theophylline, no ligand
[2] = ligand present: theophylline, designed as: ON switch for theophylline
[3] = designed as: OFF switch for theophylline, no ligand
[4] = ligand present: theophylline, designed as: OFF switch for theophylline

Sequence | apparent Kd [1] [nM] | apparent Kd [2] [nM] | apparent Kd [3] [nM] | apparent Kd [4] [nM]
AUAAAUAUAACCGAUACCAGCCUUAUACAUGAGGAUCACCCAUGUUAUGCUUCCUUUCUUGGCCCUUGGCAGCGGAAAUGGGUAA | 57.9 | 26.4 |  | 
AGCGACAUGCGUGAUACCAGCUACAUGAGGAUCACCCAUGUACGUCAGAAAUGACUGUGUAGCCCUUGGCAGCAUAGUGCAUGUC |  |  | 32.6 | 60.7
AAUGCUGCCAAGGAUUCCUCAUGAGCAGAUACCAGCUAGGAAACUAGCCCUUGGCAGCUGCAACAUGAGGAUCACCCAUGUAAUA |  |  | 38.5 | 26.3
UGACAUUGCUCAGAUACCAGACAUGAGGAUCACCCAUGUGCCAAAACGUACUAAAUAAAUGUCCCUUGGCAGCUGAGCAAUGUCU |  |  | 12.6 | 126
CGACGAUACCUGGAUACCAGCGACAUGAGGAUCACCCAUGUAUGUGGAUCAGCCAUGAUAUGCCCUUGGCAGCCACCAAAGUCGG |  |  | 14.9 | 51.9
GCACCAGGUACGGAUACCAGCUGCCAGCGUUACAUGAGGAUCACCCAUGUGAUCUGAUAUAGCCCUUGGCAGCUGUACCUGGUGC | 110 | 865 |  | 
AAUAACAUGAGGAUCACCCAUGUAAAAGAUACCAGAGUGAUGAUCCUCCCUUGGCAGCUUAAUAACGCUAUCGGAAACGAUAGCG | 69.2 | 105 |  | 
GAGCUGAUGUAGGGCGGAUAUCCGUGAGAUACCAGUACAGAAAUGUACCCUUGGCAGCUCUUCCUUACAUGAGGAUCACCCAUGU |  |  | 19.4 | 36.1
UCGCAUUGCUGCGAUACCAGACAUGAGGAUCACCCAUGUACCAAGAAAACGUACAUAAAUGUCCCUUGGCAGCGCAGCAAUGCGU |  |  | 443 | 1110
ACGAACGAUAGCGAUACCAGACGUACAUGAGGAUCACCCAUGUUUUGGGUAAGGUUAAUAGUCCCUUGGCAGCGCUUUAAGUUCG |  |  | 59.6 | 469
AAUAACAUGAGGAUCACCCAUGUAAAAGAUACCAGAUGCAUGAUGAUCCCUUGGCAGCUUAACGCUGAUUGGAAACAAUCAGCGA | 39 | 37.6 |  | 
AGGAAACAACAUGAGGAUCACCCAUGUGAUACCAGUCAAAUAAAAGACCCUUGGCAGCACACAUGACAUGAGGAUCACCCAUGUA | 31.9 | 77 |  | 
AGUAAUCUAUCAGAUACCAGACCCUCUUUAACAUGAGGAUCACCCAUGUCUAUGUUCUACGUCCCUUGGCAGCUGUAAAUGAUAA | 45.9 | 20.9 |  | 
CGUGGUGGGACGGAUACCAGCCACCGCGGCAACGCAACAUGAGGAUCACCCAUGUUGGGUGGCCCUUGGCAGCUGUCCUGCGGCG | 11.5 | 13.4 |  | 
UAUCUUGCGGGCGCCCGCAAGGUUGCGGAUACCAGCGAGAUAAAUCGCCCUUGGCAGCCGAACAUGAGGAUCACCCAUGUCGGAC | 9.99 | 12.7 |  | 
GAUGAACUAUAUGAUACCAGACAACAUGAGGAUCACCCAUGUGUAAGUCGUCCUCUGCCUGUCCCUUGGCAGCGUAUAGUUUAUC |  |  | 47.6 | 84
UGUAUGUGAUUUGAUACCAGACCAACUGGUAAUACAUGAGGAUCACCCAUGUAGAUUUGGGUCCCUUGGCAGCAAAUCGCAUACU | 48 | 11.7 |  | 
AGACAUGAGGAUCACCCAUGUAGUACGGAUACCAGAUCCAGAUGCGUCCCUUGGCAGCUGUGGUACAGCGUUACAUCGCUCGUAG |  |  | 17.6 | 17.6
UUAUUUAUAAUGGAUACCAGUUUAAUGGCCGCAAAUCCUGACAUGAGGAUCACCCAUGUAAGCCCUUGGCAGCUGUUAUGGGUUU |  |  | 34.8 | 41.3

Sequence | apparent Kd [1] [nM] | apparent Kd [2] [nM] | apparent Kd [3] [nM] | apparent Kd [4] [nM]
UGGUACAUGAGGAUCACCCAUGUGCCGGAUACCAGAGAGCCGGCUCUCCCUUGGCAGCUGGCGCGACAUGAGGAUCACCCAUGUG |  |  | 25.2 | 38.4
AGUACUCGAACGGAUACCAGCCGGACAUGAGGAUCACCCAUGUCCUACCUCUGUUCGGUUGGCCCUUGGCAGCCGUUCGUGUACA | 99.4 | 93.3 |  | 
GAUGAACUAUUUGAUACCAGACUACAUGAGGAUCACCCAUGUGCGCGUCGUCCUCUGCCAGUCCCUUGGCAGCAAAUAGUUUAUC |  |  | 101 | 127
ACAUGAGGAUCACCCAUGUGCAGAACGGAUACCAGCGUCCUGGUACGCCCUUGGCAGCCGGACAUGAGGAUCACCCAUGUGUGGA |  |  | 93.1 | 406
AACAUGGGAUUAAAAUAAAUAAUAACUGAUACCAGACUAUAUAAUGUCCCUUGGCAGCAGAUACAUGAGGAUCACCCAUGUAUUA |  |  | 12.9 | 23.8
GGCCGAUGGUGCGAUACCAGCUUGAGUGUACUGGCCAGGUACAUGAGGAUCACCCAUGUAAGCCCUUGGCAGCGCGUCAGAGGCC |  |  |  | 35.8
UGACAUUGCUCAGAUACCAGACAUGAGGAUCACCCAUGUACCAAGGUACCCGAAAGGAAUGUCCCUUGGCAGCUGAGCAAUGUCU |  |  | 9.93 | 21.6
AUAAUGGGUAUCGGAUUAUCAUGGAAUGAUACCAGAUACUUAGAUAUCCCUUGGCAGCAUGAGGACAUGAGGAUCACCCAUGUAU |  |  | 46.4 | 118
AUCGUACCUGAUGAUACCAGCAAGUGAUCAUAACAUGAGGAUCACCCAUGUAAUCAGUGAUGCCCUUGGCAGCAUAAUCGAUACA | 178 | 140 |  | 
AAAUAAAUAACUGAUACCAGUGUACUGACAUGAGGAUCACCCAUGUUGGGUUUGGUUGUACACCCUUGGCAGCAGAAAUAUAAAA |  |  | 15.9 | 29.8
ACCCAUAAUUGGGCGGGUGGAUUGAGUGAUACCAGUCGUAUACAUGACCCUUGGCAGCACCGACAUGAGGAUCACCCAUGUGCCA | 39.7 | 99.8 |  | 
UUAUGAUGUUCCGAUACCAGCCAUGUGGUUCUAACUUAACAUGAGGAUCACCCAUGUACCGGCCCUUGGCAGCGGAUGUGGAUUA | 11.2 | 17 |  | 
AUCCUUAAUAGGGUAAAUGGAUAAAGUGAUACCAGUCAAAUACAAGACCCUUGGCAGCACAAGGACAUGAGGAUCACCCAUGUCA | 20.5 | 14.7 |  | 
UUAUUUAUAAUUGAUACCAGUUUAAUGGCCGCAAAUCCUGACAUGAGGAUCACCCAUGUAAGCCCUUGGCAGCGGUUAUGGGUUU |  |  | 21 | 21.1
AGACAUGAGGAUCACCCAUGUAGUAUGGAUACCAGAUCCAGAUUUAUCCCUUGGCAGCUGUGGUACAGCGUUGCAACGCUCCUAG |  |  | 29.3 | 28.9
ACAUGAGGAUCACCCAUGUAGUGGCACGAUACCAGCUGAUCCCGUGGCCCUUGGCAGCGUCCGGUGUGGUCUGCCGGGAUGGAGC | 23.7 | 28.4 |  | 
AACCGAGGCUAUCCUCUAAGACUAUGUGAUACCAGAAUAAUUUUAUUCCCUUGGCAGCAUGACAUGAGGAUCACCCAUGUCUCUU | 27.8 | 32.3 |  | 
UGAUCCUACAGAGAUACCAGUGCCACUAAAUAACUAAACACAUGAGGAUCACCCAUGUAACACCCUUGGCAGCUCAACUAAAGGG | 27.4 | 19.2 |  | 
